Assay results: ChEMBL document CHEMBL5576157, “"Seasoning" antimalarial drugs' action: chloroquine bile salts as novel triple-stage antiplasmodial hits” (RSC Med Chem, 2024)
The source made the active and inactive calls. The calls are words filed in the database; no cut-off is given here.

Assays:
[1] = tested on: Plasmodium falciparum; assay: Antimalarial activity against blood stage chloroquine-sensitive Plasmodium falciparum 3D7 expressing GFP infected in erythrocytes assessed as inhibition of parasite growth at 10 uM incubated for 72 hrs by flow cytometry analysis relative to control; assay type: functional; settings: 3D7, Erythrocyte
In short: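 Unsynchronized P. falciparum 3D7-GFP culture (0,6% hematocrit, 0,5% parasitaemia) was exposed to 10 µM compound for 72 h at 37 °C and 5% CO2. Growth was read by flow cytometry of GFP (Fl-1, 488 nm excitation), counting 20,000–40,000 erythrocytes per well.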

[2] = tested on: Plasmodium falciparum; assay: Antimalarial activity against stage III gametocytes of Plasmodium falciparum 3D7 expressing GFP infected erythrocytes assessed inhibition of gametocyte level at 10 uM after 72 hrs followed by compound washout and measured after 24 hrs by Giemsa-staining based microscopic analysis relative to control; assay type: functional; settings: 3D7, Erythrocyte
In short: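 P. falciparum 3D7HT-GFP was sorbitol-synchronized, and schizonts were Percoll-purified and cultured at 3% hematocrit until stage III gametocytes appeared. Microcultures of 1 mL (1-2% gametocytemia, 2.5% hematocrit) got 10 µM compound or DMSO (<0.3%) for 72 h, then compound-free medium for 24 h. Stage IV/V gametocytes were counted per 3000 RBC on Giemsa smears, in duplicate by two microscopists. Inhibition = 100 − (treated/drug-free control ×100).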

[3] = tested on: Plasmodium falciparum; assay: Antimalarial activity against blood stage chloroquine-sensitive Plasmodium falciparum 3D7 expressing GFP infected in erythrocytes assessed as reduction in parasitemia incubated for 72 hrs by flow cytometry analysis; assay type: functional, organism-based; settings: 3D7, Erythrocyte
In short: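 Growth was read by flow cytometry on the GFP channel (488 nm excitation), counting 20,000–40,000 RBC per well. IC50 values were fitted from the curves and reported as the mean of at least three experiments, each in duplicate.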

[4] = Stability of compound assessed as degradation temperature at 25 to 500 degreeC under N2 gas by thermogravimetric analysis; assay type: physicochemical
In short: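 Thermogravimetric analysis heated samples from 25 to 500 °C at 5 °C/min under N2 flowing at 50 mL·min⁻¹.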

[5] = tested on: Erythrocyte; assay: Hemolytic activity in RBC (unknown origin) assessed as hemolysis at 10 uM incubated for 1 hr by microplate reader assay; assay type: toxicity, cell-based; settings: human
In short: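 Human blood had plasma removed by spinning. RBC were washed three times in 0.01 M PBS pH 7.4 and set to 6% hematocrit. They were mixed with an equal volume of compound at 20 µM in PBS with 1.3% DMSO and kept 1 h at 37 °C, then spun. Supernatant A450 was read. Hemolysis % was scaled between PBS/0.65% DMSO (negative) and 1% Triton X-100 (positive).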

[6] = tested on: Huh-7; assay: Cytotoxicity against human Huh-7 cells assessed as reduction in cell viability at 10 uM by AlamarBlue assay; assay type: toxicity, cell-based; settings: huh-7, 10 µM
In short: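 Huh-7 hepatoma cells were cultured in RPMI with 10% FCS, non-essential amino acids, glutamine, penicillin/streptomycin and 10 mM HEPES pH 7, at 37 °C and 5% CO2, within the liver-stage infection setup. Viability was read by AlamarBlue following the manufacturer's protocol.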

[7] = tested on: Plasmodium berghei; assay: Antimalarial activity against Plasmodium berghei sporozoites expressing firefly luciferase infected in human Huh-7 cells assessed reduction in parasite growth at 10 uM preincubated for 1 hr followed by infection and measured after 48 hrs by luminescence analysis; assay type: functional, organism-based; settings: time 49.0 hrs
In short: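 Huh-7 hepatoma cells were grown in RPMI with 10% FCS, non-essential amino acids, glutamine, penicillin/streptomycin and 10 mM HEPES pH 7, at 37 °C and 5% CO2. Cells were seeded at 1.2×10⁴/well the day before. Compound medium was added ~1 h before infection with firefly luciferase P. berghei sporozoites freshly dissected from mosquito salivary glands, then spun at 1700 g for 5 min. Parasite load was read at 48 h by lysate luminescence after luciferin addition.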

[8] = tested on: Plasmodium falciparum; assay: Antimalarial activity against blood stage chloroquine-resistant Plasmodium falciparum Dd2 infected in erythrocytes assessed as reduction in parasitemia incubated for 72 hrs by flow cytometry analysis; assay type: functional, organism-based; settings: Dd2, Erythrocyte

| SMILES | inhibition at 10 µM [1] | inhibition at 10 µM [2] | IC50 [3] | T [4] | Activity [5] | Activity [6] | Activity [7] | IC50 [8] |
| --- | --- | --- | --- | --- | --- | --- | --- | --- |
| COc1cc(NC(C)CCCN)c2ncccc2c1.C[C@H](CCC(=O)O)[C@H]1CC[C@H]2[C@@H]3CC[C@@H]4C[C@H](O)CC[C@]4(C)[C@H]3C[C@H](O)[C@]12C | 82% | 86% | 600 nM | 348 °C | Non-Toxic | Non-Toxic |  |  |
| COc1cc(NC(C)CCCN)c2ncccc2c1.C[C@H](CCC(=O)O)[C@H]1CC[C@H]2[C@@H]3[C@H](O)C[C@@H]4C[C@H](O)CC[C@]4(C)[C@H]3CC[C@]12C | 82% | 80% | 380 nM | 366 °C | Non-Toxic | Non-Toxic |  |  |
| COc1cc(NC(C)CCCN)c2ncccc2c1.C[C@H](CCC(=O)O)[C@H]1CC[C@H]2[C@@H]3[C@H](O)C[C@@H]4C[C@H](O)CC[C@]4(C)[C@H]3C[C@H](O)[C@]12C | 82% | 91% | 589 nM | 359 °C | Non-Toxic | Non-Toxic |  |  |
| CCN(CC)CCCC(C)Nc1ccnc2cc(Cl)ccc12.O=P(O)(O)O.O=P(O)(O)O (centres undefined) [CHLOROQUINE PHOSPHATE] | 98% | 72% |  |  | Non-Toxic |  |  |  |
| CCN(CC)CCCC(C)Nc1ccnc2cc(Cl)ccc12.C[C@H](CCC(=O)O)[C@H]1CC[C@H]2[C@@H]3CC[C@@H]4C[C@H](O)CC[C@]4(C)[C@H]3CC[C@]12C [listing 1 of 2 here] |  |  |  |  |  |  | Active |  |
| COc1cc(NC(C)CCCN)c2ncccc2c1.O=P(O)(O)O.O=P(O)(O)O (centres undefined) [PRIMAQUINE PHOSPHATE] | 83% | 93% | 415 nM |  | Non-Toxic |  |  | 464 nM |
| COc1cc(NC(C)CCCN)c2ncccc2c1.C[C@H](CCC(=O)O)[C@H]1CC[C@H]2[C@@H]3CC[C@@H]4C[C@H](O)CC[C@]4(C)[C@H]3CC[C@]12C [listing 1 of 2 here] | 82% | 83% | 424 nM | 253 °C | Non-Toxic | Non-Toxic |  |  |
| CCN(CC)CCCC(C)Nc1ccnc2cc(Cl)ccc12.C[C@H](CCC(=O)NCC(=O)O)[C@H]1CC[C@H]2[C@@H]3[C@H](O)C[C@@H]4C[C@H](O)CC[C@]4(C)[C@H]3C[C@H](O)[C@]12C | 97% | 86% |  | 361 °C | Non-Toxic | Non-Toxic |  |  |
| C[C@H](CCC(=O)NCCCCNc1ccnc2cc(Cl)ccc12)[C@H]1CC[C@H]2[C@@H]3[C@H](O)C[C@@H]4C[C@H](O)CC[C@]4(C)[C@H]3C[C@H](O)[C@]12C |  | 91% | 108 nM | 250 °C | Non-Toxic | Non-Toxic | Active | 562 nM |
| CCN(CC)CCCC(C)Nc1ccnc2cc(Cl)ccc12.C[C@H](CCC(=O)O)[C@H]1CC[C@H]2[C@@H]3[C@H](O)C[C@@H]4C[C@H](O)CC[C@]4(C)[C@H]3C[C@H](O)[C@]12C | 97% | 88% |  | 253 °C | Non-Toxic | Non-Toxic |  |  |
| C[C@H](CCC(=O)NCC(=O)O)[C@H]1CC[C@H]2[C@@H]3[C@H](O)C[C@@H]4C[C@H](O)CC[C@]4(C)[C@H]3C[C@H](O)[C@]12C [GLYCOCHOLIC ACID] |  | 41% |  | 328 °C | Non-Toxic |  |  |  |
| C[C@H](CCC(=O)O)[C@H]1CC[C@H]2[C@@H]3CC[C@@H]4C[C@H](O)CC[C@]4(C)[C@H]3C[C@H](O)[C@]12C [DEOXYCHOLIC ACID] |  | 42% |  | 357 °C | Non-Toxic |  |  |  |
| C[C@H](CCC(=O)O)[C@H]1CC[C@H]2[C@@H]3[C@H](O)C[C@@H]4C[C@H](O)CC[C@]4(C)[C@H]3C[C@H](O)[C@]12C [CHOLIC ACID] |  | 39% |  | 360 °C | Non-Toxic |  |  |  |
| CCN(CC)CCCC(C)Nc1ccnc2cc(Cl)ccc12.C[C@H](CCC(=O)O)[C@H]1CC[C@H]2[C@@H]3CC[C@@H]4C[C@H](O)CC[C@]4(C)[C@H]3CC[C@]12C [listing 2 of 2 here] | 97% | 90% |  | 367 °C | Non-Toxic | Non-Toxic |  |  |
| CCN(CC)CCCC(C)Nc1ccnc2cc(Cl)ccc12.C[C@H](CCC(=O)O)[C@H]1CC[C@H]2[C@@H]3[C@H](O)C[C@@H]4C[C@H](O)CC[C@]4(C)[C@H]3CC[C@]12C | 97% | 87% |  | 255 °C | Non-Toxic | Non-Toxic |  |  |
| COc1cc(NC(C)CCCN)c2ncccc2c1.C[C@H](CCC(=O)O)[C@H]1CC[C@H]2[C@@H]3CC[C@@H]4C[C@H](O)CC[C@]4(C)[C@H]3CC[C@]12C [listing 2 of 2 here] |  |  |  |  |  |  | Active |  |
| COc1cc(NC(C)CCCN)c2ncccc2c1.C[C@H](CCC(=O)NCC(=O)O)[C@H]1CC[C@H]2[C@@H]3[C@H](O)C[C@@H]4C[C@H](O)CC[C@]4(C)[C@H]3C[C@H](O)[C@]12C | 82% | 81% | 384 nM | 255 °C | Non-Toxic | Non-Toxic |  |  |
| CCN(CC)CCCC(C)Nc1ccnc2cc(Cl)ccc12.C[C@H](CCC(=O)O)[C@H]1CC[C@H]2[C@@H]3CC[C@@H]4C[C@H](O)CC[C@]4(C)[C@H]3C[C@H](O)[C@]12C | 97% | 86% |  | 242 °C | Non-Toxic | Non-Toxic |  |  |
| C[C@H](CCC(=O)O)[C@H]1CC[C@H]2[C@@H]3CC[C@@H]4C[C@H](O)CC[C@]4(C)[C@H]3CC[C@]12C [LITHOCHOLIC ACID] |  | 65% |  | 355 °C | Non-Toxic |  |  |  |
